Compound activity (PubChem)
Sampled rows, rich in hits. Any-hit rate of the full collection: about 3.5%.
MrgX1 antagonist = antagonists of human MrgX1 receptor. Q96LB2. MRGX1-HEK293 calcium flux, Fluo-4, BAM8-22 antagonism; stronger effect = lower value. B-score at 10 µM. 310,000 compounds, 1.3% hits. AID 588676;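 active = calcium-response B-score plate-corrected more than 3 library SD below zero, starting fluorescence within 5 deviations, no agonist response on first addition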;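 note: peak minus trough fluorescence over baseline after final BAM8-22 challenge near maximal dose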
Target sequence (Q96LB2 whole entry, looked up): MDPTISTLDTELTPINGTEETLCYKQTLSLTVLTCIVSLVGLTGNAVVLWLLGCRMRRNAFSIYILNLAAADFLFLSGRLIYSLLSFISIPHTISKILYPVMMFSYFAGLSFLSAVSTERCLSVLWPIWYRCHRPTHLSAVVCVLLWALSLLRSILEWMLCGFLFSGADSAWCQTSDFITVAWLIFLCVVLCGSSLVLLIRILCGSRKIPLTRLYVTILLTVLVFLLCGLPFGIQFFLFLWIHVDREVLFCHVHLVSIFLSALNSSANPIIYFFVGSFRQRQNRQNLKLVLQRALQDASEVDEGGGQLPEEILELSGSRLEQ
MrgX1 allo act = human MrgX1 positive allosteric modulation, primary screen | MrgX1-HEK293, Fluo-4 calcium flux, FDSS; stronger effect = higher value | AID 588675 | 310,000 compounds, 0.63% hits | Q96LB2 | B-score at 10 µM;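 active = plate-corrected calcium response at least 3 library SD above typical, normal starting fluorescence, not activating the receptor alone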;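 note: compound read alongside a low EC10 to EC30 dose of BAM8-22 agonist; peak minus trough fluorescence over baseline measured at the second addition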
RGS4 act = RGS4 potentiation or activation; HEK293 M3R/inducible RGS4, carbachol calcium flux Fluo4; stronger effect = lower value; B-score at 10 µM; 310,000 compounds, 0.92% hits; AID 463111;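 active = B-score of the integrated calcium signal more than 4 SD below the library mean, with starting fluorescence not abnormally high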;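 note: negative B-score means reduced calcium response which marks RGS4 activation or potentiation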
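Detection: kinetic calcium fluorescence imaging with Fluo4-AM dye, 2 µM / Material: HEK293 cells with stable M3R and inducible RGS4 / Schedule: recording 10 s baseline at 1 Hz, 100 s post-agonist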
RGS4 block = human RGS4 inhibition. P49798. B-score at 10 µM. AID 463165. 310,000 compounds, 0.45% hits. HEK293 M3R/RGS4 inducible, Fluo-4 calcium flux; stronger effect = higher value; triggered by carbachol at its EC20;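 active = B-score, a plate-corrected calcium signal, over three deviations above library mean, with baseline fluorescence within five deviations of library mean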;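 note: RGS4 expression induced by doxycycline in cells with stable M3 receptor; B-score is computed from the integrated fluorescence ratio over baseline after carbachol; higher B-score means a larger calcium signal and so more RGS4 inhibition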
Target sequence (P49798 whole entry, looked up): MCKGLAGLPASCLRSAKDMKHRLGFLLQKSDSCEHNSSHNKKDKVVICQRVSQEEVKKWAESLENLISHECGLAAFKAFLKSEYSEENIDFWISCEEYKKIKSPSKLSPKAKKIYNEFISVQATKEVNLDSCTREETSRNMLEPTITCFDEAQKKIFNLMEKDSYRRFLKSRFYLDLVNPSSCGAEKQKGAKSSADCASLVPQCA
MrgX1 ag = activates human MrgX1 receptor signaling; Q96LB2; MrgX1-HEK293 cells, Fluo-4 calcium fluorescence, agonist mode; stronger effect = higher value; B-score at 10 µM; 310,000 compounds, 0.44% hits;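 active = calcium response B-score plate-corrected fluorescence ratio at least 3 library SD, with starting fluorescence B-score inside 5 SD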
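Material: HEK293 cells stably expressing human MrgX1 receptor | Quantity: 15,000 cells per well | Times: Cells plated overnight, dye loaded 0.5 h 37 °C, 0.5 h room temperature | Measured by: Kinetic Fluo-4 NW fluorescence of intracellular calcium | Control set: Positive and negative controls per plate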
MrgX1 ant reconf = confirmation of human MrgX1 receptor antagonists. shares compounds with MrgX1 antagonist. AID 602420. MrgX1-HEK293, BAM8-22 calcium flux, Fluo-4; stronger effect = lower value. remaining BAM8-22 calcium response % of control (stronger effect = lower value), % at 10 µM. 2,300 compounds, 19% hits;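 active = remaining agonist calcium response no higher than 100% minus 3 SD of agonist-only control wells, with starting fluorescence near control levels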;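 note: agonist BAM8-22 given at a near maximal EC90 to ECmax level; peak minus minimum fluorescence divided by baseline after agonist addition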
HEK293 Ca flux = activity in parental HEK293 cells lacking MrgX1. shares compounds with MrgX1 antagonist. Fluo-4 calcium fluorescence, FDSS. fluorescence ratio F(max-min)/F0 at 10 µM. 4,000 compounds, 2% hits;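 active = duplicate-averaged calcium fluorescence ratio at least three times the standard deviation of buffer wells, a nonspecific response in parental cells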
HEK293 Ca counter = counter-screen for MrgX1 allosteric activators: effect in parental HEK293 cells; AID 624114; fluorescence ratio F(max-min)/F0 at 10 µM; 4,000 compounds, 0.4% hits; shares compounds with MrgX1 antagonist; parental HEK293 calcium flux, Fluo-4 fluorescence ratio; stronger effect = higher value;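 active = calcium fluorescence ratio, averaged over duplicates, at least 3 SD of the buffer-well ratio, meaning a nonspecific response in receptor-free cells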;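 note: untransfected parental HEK293 lacking MrgX1 used as counterscreen for MrgX1 allosteric activators; fluorescence change taken during the second addition on a kinetic imager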
HEK293 Ca cntr2 = counter-screen for MrgX1 activators: effect in parental HEK293 cells | shares compounds with MrgX1 antagonist | Fluo-4 calcium fluorescence (FDSS); stronger effect = higher value | fluorescence ratio F(max-min)/F0 at 10 µM | 4,000 compounds, 8.7% hits | AID 624115;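 active = calcium fluorescence ratio at least three times the spread of buffer wells, meaning a non-specific response in parental cells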
* marks the source's active call; other numbers are inactive results; i = inactive; nt = no result given.

SMILES | MrgX1 antagonist | MrgX1 allo act | RGS4 act | RGS4 block | MrgX1 ag | MrgX1 ant reconf | HEK293 Ca flux | HEK293 Ca counter | HEK293 Ca cntr2
O=C(Nc1ccc(Br)cc1)c1ccc(F)c(S(=O)(=O)NCc2cccs2)c1 | -5.3* | i | i | i | i | i | i | i | 47*
Cc1cccc2c1N(CCCOc1ccc(C(C)(C)C)cc1)C(=O)C2=O | i | i | i | i | i | nt | nt | nt | nt
CC(C)c1ccc(NC(=O)COc2ccc(F)cc2C(=O)c2cnn(-c3ccccc3)c2)cc1 | -5.3* | i | i | i | i | i | i | i | i
COc1ccc(N2C(=O)/C(=C/c3ccc([N+](=O)[O-])cc3)C=C2c2ccccc2)cc1 | i | i | i | i | i | nt | nt | nt | nt
O=C(CSc1nnc2ccc(-c3ccccn3)nn12)NCCc1ccccc1 | -13* | i | i | i | i | 84%* | i | i | i
COc1ccc(C(=O)Nc2ccc(C)cn2)c(OC)c1 | i | i | i | i | i | nt | nt | nt | nt
CCOc1ccccc1N1CCN(C(=O)CCCN2C(=O)c3cccc4cccc(c34)C2=O)CC1 | -5.5* | i | i | i | i | i | i | i | i
Cc1cc(Nc2ccc(F)cc2Cl)n2nc(C)nc2n1 | i | i | i | i | i | nt | nt | nt | nt
COc1ccc(CCNC(=O)c2ccc(OC)c(OC)c2)cc1OC | -6.8* | i | i | i | i | i | i | i | i
Cc1ccc(C)c(C(=O)COC(=O)c2ccccc2N2C(=O)C3C4CCC(C4)C3C2=O)c1 (centres undefined) | -6* | i | i | i | i | i | i | i | i
CC1CC(NC(=O)Cc2ccc(Br)cc2)CC(C)(C)C1 (centres undefined) | i | i | i | i | i | nt | nt | nt | nt
Cc1nn(CC(=O)N2CCOCC2)c(=O)c2ccccc12 | i | i | i | i | i | nt | nt | nt | nt
O=C(Cn1nnc(-c2ccc(CN3CCOCC3)cc2)n1)N(c1ccccc1)c1ccccc1 | -8.6* | i | i | i | i | i | i | i | i
Cc1c(C(=O)NCC2CCCO2)oc2ccc(S(=O)(=O)N3CCCCC3)cc12 (centres undefined) | -7.2* | i | i | i | i | 84%* | i | i | i
COc1ccc(NC(=O)CN(C)C(=O)c2ccc(-c3cccc(C(F)(F)F)c3)o2)cc1 | i | i | i | i | i | nt | nt | nt | nt
CCOC(=O)NN1C(=O)c2ccccc2NC1c1ccc(OC)cc1 (centres undefined) | i | i | i | i | i | nt | nt | nt | nt
CCOC(=O)CCc1c(C)nc2cc(-c3ccccc3OC)[nH]n2c1=O | i | i | i | i | i | nt | nt | nt | nt
COc1ccc(-c2noc(CSc3nc(N)c(-c4ccccc4)c(=O)[nH]3)n2)cc1 | -7.1* | i | i | i | i | 75%* | i | i | i
CC1CCCCC1NC(=O)CN1CCN(Cc2ccccc2Cl)C1=O (centres undefined) | -10* | i | i | i | i | 84%* | i | i | i
O=C(Nc1ccccc1)N1CCC(c2nc(-c3ccc(S(=O)(=O)N4CCOCC4)cc3)no2)CC1 | i | i | i | i | i | nt | nt | nt | nt
CCN(CC)c1ccc(/C=C/c2cc(-c3ccccc3)c3ccccc3n2)cc1 | -15* | i | i | i | i | i | 0.065* | i | i
CCCn1c(N2CCN(C(=O)N3CCCCC3)CC2)nc2ccccc21 | -6.2* | i | i | i | i | i | i | i | i
CN1C(=O)/C(=C/c2cccc(Cl)c2)Sc2ccc(C(=O)N3CCOCC3)cc21 | i | i | i | i | i | nt | nt | nt | nt
CCOC(=O)Cc1csc(NC(=O)c2sc3nc4cc(C)ccc4cc3c2N)n1 | -6.4* | i | i | i | i | i | i | i | i
CC1=CC(C)(C)N2C(=O)C3(C(C#N)=C(N)OC4=C3C(=O)CCC4)c3c(C)c(C)cc1c32 (centres undefined) | i | i | i | i | i | nt | nt | nt | nt
SMILES | MrgX1 antagonist | MrgX1 allo act | RGS4 act | RGS4 block | MrgX1 ag | MrgX1 ant reconf | HEK293 Ca flux | HEK293 Ca counter | HEK293 Ca cntr2
CCC(C)NCCOc1cccc(Br)c1 (centres undefined) | -5* | i | i | i | i | i | i | i | i
CC(NC(=O)CSc1nc2ccc(N)cc2s1)c1ccccc1 (centres undefined) | -5.5* | i | i | i | i | i | i | i | i
Cc1ccc(NC(=O)C(C)C(=O)Nc2ccc(C)cc2)cc1 | i | i | i | i | i | nt | nt | nt | nt
Cc1ccc(Cc2c(C)nc3nc(SCC(=O)NCCCN4CCCCC4)nn3c2C)cc1 | i | i | i | i | i | nt | nt | nt | nt
CC(C)c1ccc(NC(=O)C2CC(=O)N(C(C)C)C2)cc1 (centres undefined) | -9* | i | i | i | i | i | i | i | i
O=C(NC1CC1)C1CCN(c2ccc(S(=O)(=O)N3CCOCC3)cc2)CC1 | i | i | i | i | i | nt | nt | nt | nt
CC(=O)c1ccc(NC(=O)c2cnn3c(C(F)F)cc(C4CC4)nc23)cc1 | -5* | i | i | i | i | i | i | i | i
COC(=O)c1[nH]c2ccc(Br)cc2c1NC(=O)CN1CCCc2ccccc21 | i | i | i | i | i | nt | nt | nt | nt
O=C(O)c1c[nH]c2c(C(F)(F)F)cccc2c1=O | -7.4* | i | i | i | i | i | i | i | i
COc1ccc(C(=O)NC2CCN(C(=S)Nc3ccc(C)cc3)CC2)cc1 | -4.7* | i | i | i | i | i | i | i | i
CC(C)CC(c1nnnn1CC1CCCO1)N1CCN(Cc2ccc3c(c2)OCO3)CC1 (centres undefined) | -5* | i | i | i | i | i | i | i | i
Oc1ccccc1-c1nnc(SCCN2CCOCC2)n1Cc1ccccc1 | -6.8* | i | i | i | i | i | i | i | i
NC(=O)c1ccsc1NC(=O)CSc1ccccc1F | -4.9* | i | i | i | i | i | i | i | i
COc1ccc(-c2oc3ccc(N4CCOCC4)cc3c2C#CC2(O)CCCCC2)cc1 | i | i | i | i | i | nt | nt | nt | nt
Cc1cccc(NC(=O)c2ccccc2NC(=O)C2CCCCC2)c1C | -5* | i | i | i | i | i | i | i | i
